Bioassay records from PubChem BioAssay.
Rows were chosen to be rich in hits. Some 2.2% of all compounds tested hit in one or more screens of this group.
PKD1 kinase inh – blocks activity of human protein kinase D1; Q15139; PKD1 kinase fluorescence polarization assay; inhibition, % (concentration not given with the values); 0.056% of 200,000 active; in the data active = inhibition above about 50%
Wee1 stabilizer – inhibitors of human Wee1 degradation; HeLa Luc-Wee1K328M stability, luciferase luminescence; 100% = proteasome inhibitor MG132 effect; reporter increase, % at 5 µM; P30291; AID 1321; 1.2% of 220,000 active;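 active = activation above the mean of all tested compounds plus 3 SD, set per screening run, cut at about 8.8% in these data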;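 also: cells exposed to compound for 20 h before luminescence read; 0% = DMSO alone and 100% = MG132 at 30 µM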
RBBP9 inh – blocks human serine hydrolase RBBP9; O75884; recombinant RBBP9, FP-Rh probe fluorescence polarization; inhibition, % at 7.94 µM; 0.2% of 220,000 active;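 active = inhibition above the campaign mean of all tested compounds plus 3 SD, cut at about 14% in these data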;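 also: plate controls were DMSO wells with RBBP9 for no effect and wells lacking RBBP9 protein for full effect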
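Controls: DMSO-treated enzyme wells and wells lacking RBBP9 | Material: RBBP9 protein | Technique: Fluorescence polarization | Replication: Single well per compound, no replicates | Buffer or medium: Tris-NaCl-Pluronic buffer, pH 8.0 | Timing: 30 min compound preincubation, 45 min probe labeling, 25 °C | Read-out basis: Percent inhibition from mP, scaled between DMSO and no-protein wells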
DTT redox prof – compounds producing H2O2 with reducing agent – biochemical, NIH compound library profiling, artefact control for MLSCN library redox annotation, primary screen; DTT-dependent redox cycling H2O2, phenol red/HRP absorbance; 100% = 100 µM peroxide control, 0% = buffer; activation, % at 10 µM; 0.03% of 200,000 active;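 active = activation of at least 50% relative to the plate's high and low controls in the primary single-dose screen; inactive = activation below 50%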;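 also: compound incubated with DTT at 0.8 mM final as the reducing agent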
p97 inhibitor – blocks human p97 ATPase activity. P55072. recombinant p97 ATPase, Kinase-Glo ATP luminescence, 3 h. inhibition, % at 8 µM. 0.42% of 220,000 active. AID 1481; in the data active = inhibition above about 15%;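 also: 0% = DMSO vehicle and 100% = wells lacking enzyme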
Arbovirus anti – blocks arbovirus infection. arbovirus infection cell-based antiviral screen. 0.37% of 200,000 active. inhibition, % at 10 µM; in the data active = inhibition above about 30%
* marks the source's active call; other numbers are inactive results; . = no result given.

SMILES	PKD1 kinase inh	Wee1 stabilizer	RBBP9 inh	DTT redox prof	p97 inhibitor	Arbovirus anti
CC(C)Cn1c2c(c(O)c(C(=O)Nc3nc4ccccc4s3)c1=O)CCCC2	.	3	-1	.	0	.
CCN(CC)S(=O)(=O)c1ccc(C)c(NC(=S)NNC(=O)C2CC2)c1	2	-3	-6	0	8	3
O=C(Nc1cccc(NC(=O)c2ccco2)c1)c1ccc2c(c1)OCO2	-9	0	0	3	-1	0
CN(C)C(=O)c1c2c(nc3ccccc13)-c1ccccc1CC2	-4	8.9*	-5	-7	1	6
CCOC(=O)c1ccc(NC(=S)N2CCSC2c2c(F)cc(F)cc2F)cc1 (stereo unspecified)	-3	-2	-3	0	-3	41*
O=C1C2C3C=CC(CO)(O3)C2C(=O)N1c1ccccc1-c1ccccc1 (stereo unspecified)	-4	0	33*	0	2	-1
CCc1ccc(S(=O)(=O)Nc2cc(SCC(=O)O)c(O)c3ccccc23)cc1	-8	-1	1	-1	7	-4
O=C(O)c1ccc(COc2ccc3ccccc3c2/C=C2/NC(=O)N(Cc3ccc(F)cc3)C2=O)cc1	1	-3	-10	1	3	48*
CC(C)(C)C1CCC(=NNC(=O)C(=O)NCc2ccco2)CC1 (stereo unspecified)	1	1	-15	3	1	0
Nc1nnc(-c2ccco2)s1	3	-2	-3	-6	-5	5
COc1ccccc1N(CC(=O)NC1CCCCC1)S(=O)(=O)c1cccs1	.	9.9*	2	.	-2	.
COc1cc(NC(=O)COC(=O)/C=C/c2ccccc2Cl)cc(OC)c1	3	9.0*	-4	0	3	-1
CC(C)CC1=NN2C(=N)/C(=C\c3coc4ccccc4c3=O)C(=O)N=C2S1	-1	0	-11	-1	2	41*
CSc1nccc(-c2sc(SC)c(C#N)c2-c2ccccc2)n1	.	-2	-4	.	-8	.
CC(C)(C)OC(=O)N1CCC(C(N)=O)CC1	-12	-1	-4	-3	8	6
CS(=O)(=O)C1=NSC2=NC(=O)/C(=C\c3cccn3-c3ccccc3Cl)C(=N)N21	-1	5	-14	-1	3	51*
COc1ccc2c(c1)c1nc3ccccc3nc1n2Cc1ccc(OC)c(OC)c1	-1	-3	2	1	-2	33*
Cc1nc2ccccc2c(=O)n1NC(=O)Cc1ccc([N+](=O)[O-])cc1	-2	-3	-2	0	4	-3
COc1cc(OC)cc(-c2nnc(SCC(=O)Nc3cc(C)on3)o2)c1	2	2	-7	2	5	.
O=S(=O)(c1ccc(NC(=S)NN=C2CCCCC2)cc1)N1CCOCC1	-1	6	-2	-2	5	-3
COCCn1c(SCC(=O)c2ccc(F)cc2)nnc1C(C)C	2	-1	1	-2	5	-3
CCOC(=O)C1(CCCc2ccccc2)CCN(C(=O)c2cnc(C)cn2)CC1	-7	6	-4	-1	0	5
Cn1nc(-c2ccccc2)cc1NC(=O)c1cccs1	.	-3	1	.	7	.
COc1cccc(NC(=O)CN(C)CC(=O)Nc2ccc(Br)cc2)c1	1	1	-6	0	1	-4
O=C(Nc1cccc(Oc2ccc3c(c2)C(=O)NC3=O)c1)c1cccs1	-3	-1	-10	0	7	3
CCOC(=O)Cc1nc(-c2ccc(Cl)cc2)n[nH]1	-6	-2	1	-2	1	4
O=C(CNC(=O)c1cccs1)NCC(=O)OCc1c(F)cccc1Cl	4	9.0*	-2	0	-3	1
CCc1ccc(N2CC(C(=O)NCc3ccc4c(c3)OCO4)CC2=O)cc1 (stereo unspecified)	-7	-1	5	-1	-6	-3
O=C(Nc1c(-c2ccccc2)nc2ccccn12)c1cccs1	-3	-2	-1	0	1	39*
CC(=O)NCC1=C(NC(C)=O)C2CC1C(C)(C)C2C (stereo unspecified)	-6	1	2	0	0	31*
